Calls of active or inactive are those of the source. The calls are words filed in the database; no cut-off is given here.
How the values were obtained:
[1] = test system: THP-1; assay: Antiinflammatory activity in human THP1 cells assessed as inhibition of PMA-induced TNF-alpha secretion incubated for 2 hrs prior to PMA challenge measured after 48 hrs by ELISA; format: functional, cell-based
Summary of the method: (§1)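 Seeded at 2×10^5/ml, THP-1 cells were pretreated 2 h with 5, 10 and 20 µM, then stimulated with 100 nM PMA. Supernatants were taken after 48 h and assayed by ELISA kit, read at 450 nm corrected at 570 nm, and quantified against standard curves (pg/ml). Percent inhibition was calculated versus control. IC50 is the predicted 50%-inhibition concentration, mean ± SD of three independent experiments.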

[2] = test system: THP-1; assay: Antiinflammatory activity in human THP1 cells assessed as inhibition of PMA-induced IL-8 secretion incubated for 2 hrs prior to PMA challenge measured after 48 hrs by ELISA; format: functional, cell-based; summary of the method: as §1
[3] = test system: THP-1; assay: Antiinflammatory activity in human THP1 cells assessed as inhibition of PMA-induced MCP-1 secretion incubated for 2 hrs prior to PMA challenge measured after 72 hrs by ELISA; format: functional, cell-based
Summary of the method: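 THP-1 monocytes, 2×10^5/ml, received 5, 10 and 20 µM for 2 h before 100 nM PMA. Supernatant MCP-1 was measured by ELISA kit 72 h after PMA, with absorbance at 450 nm corrected at 570 nm and standard-curve quantitation. Percent inhibition is relative to control. IC50 is the predicted 50%-inhibition concentration, mean ± SD of three independent experiments.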

[4] = Cytotoxicity against human THP1 cells assessed as cell viability at 20 uM after 72 hrs by trypan blue dye exclusion assay; format: cell-based; conditions: THP-1 cells, read-out: Activity
Summary of the method: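 THP-1 cells were seeded at 2×10^5 cells/ml in triplicate and exposed to 20 µM for 72 h. Cells were then harvested, resuspended in 0.4% trypan blue, and percent viable cells counted on an automated cell counter chamber.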

[5] = test system: THP-1; assay: Antiinflammatory activity in human THP1 cells assessed as inhibition of PMA-induced CD-36 expression at 10 uM incubated for 2 hrs prior to PMA challenge measured after 36 hrs by RT-PCR analysis; format: functional, cell-based
Summary of the method: (§2)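 THP-1 monocytes (ATCC; RPMI 1640, 10% FBS, 37 °C, 5% CO2) pretreated 2 h, then 100 nM PMA for 36 h. Total RNA extracted in TRIzol, cDNA made, and LOX-1 and CD-36 transcripts measured by RT-PCR with gene-specific primers; GAPDH served as loading control.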

[6] = target: Matrix metalloproteinase-9 (Homo sapiens) (UniProt P14780); assay: Inhibition of MMP-9 in human THP1 cells assessed as inhibition of PMA-induced monocyte to macrophage transformation at 10 uM incubated for 2 hrs prior to PMA challenge measured after 48 hrs by gelation zymography; format: cell-based; conditions: THP-1
Summary of the method: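 THP-1 monocytes were pretreated 2 h at 10 µM, then stimulated with 100 nM PMA for 48 h. Conditioned medium was run without reducing agent on 10% SDS-PAGE containing 0.1% gelatin. Gels were renatured 30 min in 0.25% Triton X-100 and developed overnight at room temperature in Tris/CaCl2/Brij 35 buffer.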

[7] = test system: THP-1; assay: Antiinflammatory activity in human THP1 cells assessed as inhibition of PMA-induced increase in cell size at 10 uM incubated for 2 hrs prior to PMA challenge measured after 48 hrs by light microscopy; format: functional, cell-based
Summary of the method: (§3)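 After 2 h pretreatment at 10 µM and 100 nM PMA for 48 h, THP-1 cultures had medium removed and were washed twice with warm DPBS. Phase-contrast light microscopy images were then used to assess adherence and monocyte/macrophage transformation.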

[8] = test system: THP-1; assay: Antiinflammatory activity in human THP1 cells assessed as inhibition of PMA-induced increase in cell adherence at 10 uM incubated for 2 hrs prior to PMA challenge measured after 48 hrs by light microscopy; format: functional, cell-based; summary of the method: as §3
[9] = test system: THP-1; assay: Antiinflammatory activity in human THP1 cells assessed as inhibition of PMA-induced increase in mitochondrial number at 10 uM incubated for 2 hrs prior to PMA challenge measured after 48 hrs by confocal microscopy; format: functional, cell-based
Summary of the method: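 Cells were treated in cover-glass-bottom dishes: 10 µM for 2 h, then 100 nM PMA. After 48 h they were stained 1 h with 200 nM MitoTracker CMXRos in HBSS and counterstained with DAPI. Confocal imaging used rhodamine and DAPI filters, with five fields of view, and gentle washes between steps.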

[10] = test system: THP-1; assay: Antiinflammatory activity in human THP1 cells assessed as inhibition of PMA-induced LOX-1 expression at 10 uM incubated for 2 hrs prior to PMA challenge measured after 36 hrs by RT-PCR analysis; format: functional, cell-based; summary of the method: as §2

Matrix metalloproteinase-9 (Homo sapiens), sequence (P14780 whole entry): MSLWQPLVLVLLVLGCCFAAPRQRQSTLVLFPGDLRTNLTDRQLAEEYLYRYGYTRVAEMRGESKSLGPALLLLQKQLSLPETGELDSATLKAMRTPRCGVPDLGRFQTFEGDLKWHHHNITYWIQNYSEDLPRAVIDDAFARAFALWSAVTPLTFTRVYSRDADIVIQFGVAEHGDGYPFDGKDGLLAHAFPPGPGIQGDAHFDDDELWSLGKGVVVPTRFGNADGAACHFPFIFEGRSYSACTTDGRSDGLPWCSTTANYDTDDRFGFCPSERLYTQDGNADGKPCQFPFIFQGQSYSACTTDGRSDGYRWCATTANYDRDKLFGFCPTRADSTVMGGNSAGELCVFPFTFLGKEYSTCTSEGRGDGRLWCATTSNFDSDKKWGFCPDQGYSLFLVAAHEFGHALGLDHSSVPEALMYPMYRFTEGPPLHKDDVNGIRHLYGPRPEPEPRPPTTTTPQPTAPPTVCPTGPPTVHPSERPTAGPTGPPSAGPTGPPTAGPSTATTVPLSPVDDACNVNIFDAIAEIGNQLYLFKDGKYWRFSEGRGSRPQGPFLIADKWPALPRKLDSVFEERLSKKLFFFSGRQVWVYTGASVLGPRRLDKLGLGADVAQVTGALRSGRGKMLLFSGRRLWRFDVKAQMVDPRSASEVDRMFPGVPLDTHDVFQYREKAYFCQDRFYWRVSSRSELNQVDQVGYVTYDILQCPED

Structure (SMILES) | IC50 [1] | IC50 [2] | IC50 [3] | inhibition [6] | viability at 72 h, 20 µM [4] | inhibition [5] | inhibition [7] | inhibition [8] | inhibition [9] | inhibition [10]
CCOC1=C(/C(C)=N/OCC(=O)Nc2ccc(F)c(Cl)c2)N(C)S(=O)(=O)c2ccccc21 | > 20 µM | > 20 µM | > 20 µM | – | 97.5% | – | – | – | – | –
CCOC1=C(/C(C)=N/OCC(=O)Nc2ccc(C(F)(F)F)cc2)N(C)S(=O)(=O)c2ccccc21 | > 20 µM | 16.7 µM | 5.7 µM | – | 93% | – | – | – | – | –
C/C(=N\OCC(=O)Nc1ccc(F)c(Cl)c1)C1=C(O)c2ccccc2S(=O)(=O)N1C | > 20 µM | > 20 µM | > 20 µM | – | 95.1% | – | – | – | – | –
C/C(=N\OCC(=O)Nc1cccc(F)c1)C1=C(O)c2ccccc2S(=O)(=O)N1C | > 20 µM | > 20 µM | 9.4 µM | – | 95.5% | – | – | – | – | –
CN1C(C(=O)Nc2ccccn2)=C(O)c2ccccc2S1(=O)=O [PIROXICAM] | > 20 µM | – | – | – | – | – | – | – | – | –
CCOC1=C(/C(C)=N/OCC(=O)Nc2ccc(Cl)c(C(F)(F)F)c2)N(C)S(=O)(=O)c2ccccc21 | > 20 µM | > 20 µM | > 20 µM | – | 90.2% | – | – | – | – | –
COc1cccc(NC(=O)CO/N=C(\C)C2=C(O)c3ccccc3S(=O)(=O)N2C)c1 | > 20 µM | > 20 µM | > 20 µM | – | 92.5% | – | – | – | – | –
C/C(=N\OCC(=O)Nc1ccccc1)C1=C(O)c2ccccc2S(=O)(=O)N1C | > 20 µM | > 20 µM | > 20 µM | – | 94.1% | – | – | – | – | –
CCOC1=C(/C(C)=N/OCC(=O)Nc2c(F)cccc2F)N(C)S(=O)(=O)c2ccccc21 | > 20 µM | > 20 µM | > 20 µM | – | 92.3% | – | – | – | – | –
CCOC1=C(/C(C)=N/OCC(=O)Nc2cccc(F)c2)N(C)S(=O)(=O)c2ccccc21 | > 20 µM | > 20 µM | > 20 µM | – | 92% | – | – | – | – | –
CCc1ccc(CCOc2ccc(CC3SC(=O)NC3=O)cc2)nc1 (stereo not drawn) [PIOGLITAZONE] | – | – | 18.6 µM | – | – | – | – | – | – | –
COc1ccc(NC(=O)CO/N=C(\C)C2=C(O)c3ccccc3S(=O)(=O)N2C)cc1 | > 20 µM | > 20 µM | > 20 µM | – | 97.5% | – | – | – | – | –

Second part, led by results:

IC50 [1] | IC50 [2] | IC50 [3] | inhibition [6] | Structure (SMILES) | viability at 72 h, 20 µM [4] | inhibition [5] | inhibition [7] | inhibition [8] | inhibition [9] | inhibition [10]
> 20 µM | > 20 µM | > 20 µM | – | CCOC1=C(/C(C)=N/OCC(=O)Nc2cccc(OC)c2)N(C)S(=O)(=O)c2ccccc21 | 96.2% | – | – | – | – | –
> 20 µM | > 20 µM | > 20 µM | – | CCOC1=C(/C(C)=N/OCC(=O)Nc2ccccc2)N(C)S(=O)(=O)c2ccccc21 | 93% | – | – | – | – | –
> 20 µM | > 20 µM | > 20 µM | – | CCOC1=C(/C(C)=N/OCC(=O)Nc2ccc(OC)cc2)N(C)S(=O)(=O)c2ccccc21 | 94.2% | – | – | – | – | –
> 20 µM | > 20 µM | > 20 µM | – | C/C(=N\OCC(=O)Nc1c(F)cccc1F)C1=C(O)c2ccccc2S(=O)(=O)N1C | 92.2% | – | – | – | – | –
12.1 µM | > 20 µM | 4 µM | Active | C/C(=N\OCC(=O)Nc1ccc(C(F)(F)F)cc1)C1=C(O)c2ccccc2S(=O)(=O)N1C | 93% | Active | Active | Active | Active | Active
6 µM | > 20 µM | 2.5 µM | 75% | C/C(=N\OCC(=O)Nc1ccc(Cl)c(C(F)(F)F)c1)C1=C(O)c2ccccc2S(=O)(=O)N1C | 91.2% | Active | Active | Active | Active | Active
